Converted amounts (≈) assume the structure as drawn.
Legend:
Assay type in all cases: functional
Settings in all cases: 168 h
[1] = test system: Mycobacterium tuberculosis; experiment: Antimycobacterial activity against multidrug (isoniazid and rifampicin) resistant Mycobacterium tuberculosis 2 incubated for 7 days by rapid direct susceptibility test
How it was run: (§1)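 Two-fold compound dilutions were mixed with MTB suspension containing 4×10 -3 mg cells per well and incubated at 37 °C in a wet box. MIC was read from the quantity and state of cells in each well under a continuous visual high-magnification system and was re-determined 7 days later.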

[2] = test system: Mycobacterium tuberculosis; experiment: Antimycobacterial activity against rifampicin-resistant Mycobacterium tuberculosis incubated for 7 days by rapid direct susceptibility test; how it was run: as §1
[3] = test system: Mycobacterium tuberculosis; experiment: Antimycobacterial activity against multidrug (isoniazid and rifampicin) resistant Mycobacterium tuberculosis 1 incubated for 7 days by rapid direct susceptibility test; how it was run: as §1

Row | SMILES | MIC [1] | MIC [2] | MIC [3]
1 | CO/N=C1/C(=O)N(Cc2cn(CC(=O)N3CCC[C@@H]4CN(c5c(F)cc6c(=O)c(C(=O)O)cn(C7CC7)c6c5OC)C[C@@H]43)nn2)c2ccccc21 | 1 µg/mL (≈ 1.43 µM) | 1 µg/mL (≈ 1.43 µM) | 0.5 µg/mL (≈ 0.716 µM)
2 | COc1c(N2C[C@H]3CCCN(C(=O)Cn4cc(CN5C(=O)/C(=N/NC(N)=S)c6ccccc65)nn4)[C@H]3C2)c(F)cc2c(=O)c(C(=O)O)cn(C3CC3)c12 | 0.5 µg/mL (≈ 0.673 µM) | 0.25 µg/mL (≈ 0.337 µM) | 0.25 µg/mL (≈ 0.337 µM)
3 | COc1c(N2C[C@H]3CCCN(C(=O)Cn4cc(CN5C(=O)/C(=N/NC(N)=S)c6cc(F)ccc65)nn4)[C@H]3C2)c(F)cc2c(=O)c(C(=O)O)cn(C3CC3)c12 | 2 µg/mL (≈ 2.63 µM) | 1 µg/mL (≈ 1.31 µM) | 1 µg/mL (≈ 1.31 µM)
4 | COc1c(N2C[C@H]3CCCN(C(=O)Cn4cc(CN5C(=O)C(=O)c6ccccc65)nn4)[C@H]3C2)c(F)cc2c(=O)c(C(=O)O)cn(C3CC3)c12 | 0.25 µg/mL (≈ 0.373 µM) | 0.5 µg/mL (≈ 0.747 µM) | 0.5 µg/mL (≈ 0.747 µM)
5 | COc1c(N2CCNC(C)C2)c(F)cc2c(=O)c(C(=O)O)cn(C3CC3)c12 (centres undefined) [GATIFLOXACIN] | 0.5 µg/mL (≈ 1.33 µM) | 1 µg/mL (≈ 2.66 µM) | 0.25 µg/mL (≈ 0.666 µM)
6 | NNC(=O)c1ccncc1 [ISONIAZID] | > 128 µg/mL | 0.5 µg/mL (≈ 3.65 µM) | 64 µg/mL (≈ 467 µM)
7 | COc1c(N2C[C@@H]3CCCN[C@@H]3C2)c(F)cc2c(=O)c(C(=O)O)cn(C3CC3)c12 [MOXIFLOXACIN] | 0.25 µg/mL (≈ 0.623 µM) | 0.5 µg/mL (≈ 1.25 µM) | 0.25 µg/mL (≈ 0.623 µM)
8 | CO[C@H]1/C=C/O[C@@]2(C)Oc3c(C)c(O)c4c(O)c(c(/C=N/N5CCN(C)CC5)c(O)c4c3C2=O)NC(=O)/C(C)=C\C=C\[C@H](C)[C@H](O)[C@@H](C)[C@@H](O)[C@@H](C)[C@H](OC(C)=O)[C@@H]1C [RIFAMPIN] | > 128 µg/mL | > 128 µg/mL | > 128 µg/mL
